Experimental data from ChEMBL document CHEMBL3525966, “Compartmental and enzyme kinetic modeling to elucidate the biotransformation pathway of a centrally acting antitrypanosomal prodrug” (Drug Metab Dispos, 2013).

Experiments:
[1] = tested on: Liver microsome; assay: Prodrug conversion in rat liver microsomes assessed as elution time at 10 uM after 180 mins incubation by HPLC-UV chromatography; format: ADME; conditions: 3 h
In short: (§1)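 HLM or RLM (0.5 mg/mL) were incubated in triplicate in 100 mM phosphate pH 7.4 with 10 mM MgCl2 and an NADPH-regenerating system (1 mM NADP+, glucose 6-phosphate, G6PDH). DB868 was 10 µM. Sampled up to 180 min. Prodrug and metabolites were measured by HPLC-UV at 359 nm and expressed relative to initial prodrug; DB829 LLOQ 50 nM.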

[2] = tested on: Liver microsome; assay: Prodrug conversion in human liver microsomes assessed as elution time at 10 uM after 180 mins incubation by HPLC-UV chromatography; format: ADME; conditions: 3 h; in short: as §1
[3] = tested on: Liver microsome; assay: Prodrug conversion in rat liver microsomes assessed as depletion of compound at 10 uM after 180 mins incubation by HPLC-UV chromatography; format: ADME; conditions: 3 h; in short: as §1
[4] = target: T1, Cytochrome P450 2D26 (Rattus norvegicus, UniProt P10634); assay: Prodrug conversion assessed as rat recombinant CYP2D2-mediated (Z)-N'-hydroxy-6-(5-(5-((Z)-N'-methoxycarbamimidoyl)pyridin-2-yl)furan-2-yl) nicotinimidamide formation at 5 uM after 180 mins incubation by HPLC-UV chromatogram; format: ADME; conditions: recombinant enzyme, 15 min, in the assay text read “15 mins” for “180 mins”
T1 sequence (P10634 whole entry): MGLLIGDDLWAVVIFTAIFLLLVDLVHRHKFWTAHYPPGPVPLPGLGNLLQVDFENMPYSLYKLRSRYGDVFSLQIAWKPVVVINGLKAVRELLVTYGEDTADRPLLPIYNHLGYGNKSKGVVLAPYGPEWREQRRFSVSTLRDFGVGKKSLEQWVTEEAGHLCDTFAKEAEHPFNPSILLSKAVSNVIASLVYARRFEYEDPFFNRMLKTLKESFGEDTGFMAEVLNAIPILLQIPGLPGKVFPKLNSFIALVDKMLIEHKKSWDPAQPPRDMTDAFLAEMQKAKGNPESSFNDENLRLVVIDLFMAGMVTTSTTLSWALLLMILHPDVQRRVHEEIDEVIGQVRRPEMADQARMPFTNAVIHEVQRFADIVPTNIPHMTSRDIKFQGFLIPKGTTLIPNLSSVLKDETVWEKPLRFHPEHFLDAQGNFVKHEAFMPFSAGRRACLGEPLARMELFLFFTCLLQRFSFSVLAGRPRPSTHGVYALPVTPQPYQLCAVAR
In short: (§2)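 Insect-cell-expressed human or rat P450 (with NADPH-P450 reductase, some also with cytochrome b5) at 0.1 pmol/µL in 100 mM potassium phosphate pH 7.4 with 10 mM MgCl2. DB868 (for M1) or M1 (for M2) was added at 5 µM (0.5% DMSO) and started with 2 mM NADPH. Stopped after 15 min with ice-cold acetonitrile, then HPLC-UV. Duplicate incubations.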

[5] = Biotransformation in sandwich-cultured rat hepatocytes assessed as depletion of compound at 10 uM after 4 hrs of incubation by HPLC-MS/MS analysis; format: ADME, cell-based, Hepatocyte; conditions: read-out: Drug metabolism
In short: (§3)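 Sandwich-cultured hepatocytes were used on day 5 (human) or day 4 (rat) and rinsed with warm phenol-red-free DMEM. They were then exposed to 10 µM DB868 (0.1–0.2% DMSO) at 37°C. Medium and methanol/water cell lysates were collected at 0.5, 2, 4 and 24 h. Analytes were quantified by HPLC/MS/MS with deuterated internal standards; protein by Bradford. Replicates: 6 (human) or 4 (rat).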

[6] = target: Cytochrome P450 3A4 (Homo sapiens, UniProt P08684); assay: Prodrug conversion assessed as human recombinant CYP3A4-mediated (Z)-N'-hydroxy-6-(5-(5-((Z)-N'-methoxycarbamimidoyl)pyridin-2-yl)furan-2-yl) nicotinimidamide formation at 5 uM after 180 mins incubation by HPLC-UV chromatogram; format: ADME; conditions: recombinant enzyme, 15 min, in the assay text read “15 mins” for “180 mins”; in short: as §2
Sequence of Cytochrome P450 3A4 (P08684 whole entry): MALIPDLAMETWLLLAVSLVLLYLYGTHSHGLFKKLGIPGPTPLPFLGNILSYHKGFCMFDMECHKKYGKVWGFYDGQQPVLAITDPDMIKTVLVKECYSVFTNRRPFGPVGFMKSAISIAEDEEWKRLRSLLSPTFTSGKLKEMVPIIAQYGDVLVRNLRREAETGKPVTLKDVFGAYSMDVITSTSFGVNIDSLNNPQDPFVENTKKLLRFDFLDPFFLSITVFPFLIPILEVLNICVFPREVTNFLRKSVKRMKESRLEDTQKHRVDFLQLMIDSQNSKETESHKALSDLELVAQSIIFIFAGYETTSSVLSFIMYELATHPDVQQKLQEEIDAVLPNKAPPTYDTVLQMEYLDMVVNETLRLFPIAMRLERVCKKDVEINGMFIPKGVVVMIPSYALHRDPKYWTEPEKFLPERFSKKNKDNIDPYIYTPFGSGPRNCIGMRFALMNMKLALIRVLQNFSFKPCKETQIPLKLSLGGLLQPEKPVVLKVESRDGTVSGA

[7] = tested on: Liver microsome; assay: Intrinsic clearance in human liver microsomes assessed as (Z)-N'-hydroxy-6-(5-(5-((Z)-N'-methoxycarbamimidoyl)pyridin-2-yl)furan-2-yl nicotinimidamide formation measured per mg of protein by HPLC-MS/MS analysis; format: ADME
In short: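 M1 formation kinetics: HLM or RLM (0.5 mg/mL) in phosphate pH 7.4 with MgCl2, DB868 0.1–100 µM, started with 2 mM NADPH. Run 5 min (HLM) or 10 min (RLM) under initial-rate conditions (<20% consumption) in triplicate. Quantified by HPLC/MS/MS with d6-DB868 internal standard. Fitted to a one-enzyme (HLM) or two-enzyme (RLM) Michaelis–Menten model; Clint = Vmax/Km.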

[8] = target: T2, Cytochrome P450 4F1 (Rattus norvegicus, UniProt P33274); assay: Prodrug conversion assessed as rat purified CYP4F1-mediated (Z)-N'-hydroxy-6-(5-(5-((Z)-N'-methoxycarbamimidoyl)pyridin-2-yl)furan-2-yl) nicotinimidamide formation at 5 uM after 30 mins incubation by HPLC-UV chromatogram; conditions: purified enzyme
T2 sequence (P33274 whole entry): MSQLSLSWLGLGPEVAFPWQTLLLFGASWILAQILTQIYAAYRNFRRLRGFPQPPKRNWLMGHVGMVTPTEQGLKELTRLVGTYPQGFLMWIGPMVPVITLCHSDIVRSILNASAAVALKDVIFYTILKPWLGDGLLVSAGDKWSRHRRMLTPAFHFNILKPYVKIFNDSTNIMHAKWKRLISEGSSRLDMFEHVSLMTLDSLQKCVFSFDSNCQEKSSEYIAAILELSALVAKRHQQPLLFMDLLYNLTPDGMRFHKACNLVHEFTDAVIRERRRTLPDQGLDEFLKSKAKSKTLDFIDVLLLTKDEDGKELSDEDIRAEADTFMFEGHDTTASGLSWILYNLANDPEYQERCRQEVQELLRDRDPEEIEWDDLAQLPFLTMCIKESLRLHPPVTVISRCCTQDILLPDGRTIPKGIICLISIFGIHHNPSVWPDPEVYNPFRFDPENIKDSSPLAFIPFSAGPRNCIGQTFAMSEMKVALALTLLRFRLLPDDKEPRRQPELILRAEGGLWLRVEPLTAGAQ

[9] = Drug metabolism in sandwich-cultured human hepatocytes assessed as (3Z,3'Z)-6,6'-(furan-2,5-diyl)bis(N'-hydroxynicotinimidamide) at 10 uM after 4 hrs of incubation by HPLC-MS/MS analysis; format: ADME, cell-based, Hepatocyte; in short: as §3

## CO/N=C(\N)c1ccc(-c2ccc(-c3ccc(/C(N)=N/OC)cn3)o2)nc1.Cl
[1]
  Retention_time: 18.5 min
[2]
  Retention_time: 18.5 min
[3]
  Drug metabolism: 43%
[4]
  Drug metabolism: metabolite_detected
[5]
  metabolised at 4 h, 10 µM: 50%
[6]
  Drug metabolism: metabolite_detected
[7]
  CLint: 31 µL/min/mg
[8]
  Drug metabolism: metabolite_detected
[9]
  Drug metabolism: metabolite_detected
